The values that follow come from ChEMBL document CHEMBL1144887, “Indanylidenes. 1. Design and synthesis of (E)-2-(4,6-difluoro-1-indanylidene)acetamide, a potent, centrally acting muscle relaxant with antiinflammatory and analgesic activity” (J Med Chem, 2003).

Bounds are passed on as bounds.

Common to all, as to type: functional
The species named for experiment [1] is Mus musculus. The experiment in a line: Ratio of rotarod to Straub-tail activity, which indicates the dose exhibiting muscle relaxant activity versus that producing sedation. In a few lines: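 Ratio of rotorod ED50 (po) to Straub tail ED50 (po), both measured in mice with oral dosing. Indicates separation between the muscle-relaxant dose and the sedating dose.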

The test system of experiment [2] is Mus musculus. Kind of experiment: Effective dose required for muscle relaxation by oral administration in mouse using Straub-tail (ST) assay. In a few lines:
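Mouse morphine-induced Straub tail assay, scoring inhibition of sacro-coccygeus dorsalis contraction. Dosed ip or po, generally at a minimum of three doses with N = 6 animals per dose group.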

The test system of experiment [3] is Mus musculus. Kind of experiment: (§1) Percent effect profile muscle relaxation at 100 mg/kg by intraperitoneal administration in mouse using Straub-tail (ST) assay. Particulars: ip. Summed up: (§2)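 Mouse morphine-induced Straub tail assay, scoring inhibition of sacro-coccygeus dorsalis contraction. Single ip dose of 100 mg/kg; percent effect reported. Compounds above 50% inhibition were then tested orally.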

Experiment [4] concerns Rattus norvegicus. Kind of experiment: Antiinflammatory activity in cells by Carrageenan pleurisy assay by oral administration at 20 mg/kg. In a few lines:
(§3)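 Rat carrageenan pleurisy, 3 h. Single oral dose of 20 mg/kg, with separate read-outs for pleural cell counts and edema as percent inhibition. Each compound tested two or three times; average variation approximately 10%.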

Experiment [5] has as its system Rattus norvegicus. Kind of experiment: Antiinflammatory activity in edema by Carrageenan pleurisy assay by oral administration at 20 mg/kg. Summed up:
as §3

The subject of experiment [6] is Mus musculus. The experiment in a line: Sedation caused by oral administration was estimated using rotarod (RR) assay. Summed up: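 Mouse rotorod test for sedation, oral dosing, generally at a minimum of three doses with N = 6 animals per dose group.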
For experiment [7], the system named is Rattus norvegicus. Kind of experiment: Percent inhibition for analgesic activity by trypsin-induced hyperalgesia assay at 20 mg/kg by oral administration in rats. In a few lines: (§4)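 Rat trypsin-induced hyperalgesia (mild analgesia). Percent inhibition at a single oral dose of 20 mg/kg. Each compound tested two or three times; average variation approximately 5%.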

Experiment [8] concerns Rattus norvegicus. The experiment in a line: Percent inhibition for analgesic activity by trypsin-induced hyperalgesia assay at 20 mg/kg by oral administration in rats. Summed up: as §4
Experiment [9] deals with Mus musculus. Described as §1. The following applies: ip. In a few lines: as §2
The source holds these as a separate data set.

The test system of experiment [10] is Rattus norvegicus. The experiment in a line: Effective dose required for analgesic activity by trypsin-induced hyperalgesia assay at 20 mg/kg by oral administration in rats. Summed up:
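Rat trypsin-induced hyperalgesia (mild analgesia) with oral dosing. ED50 reported in mg/kg po. Each compound tested two or three times; average variation approximately 5%.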

For `NC(=O)/C=C1\CCc2cc(F)ccc21`, the Ratio in [1] was >~2. Moreover, the results for the ED50 in [2] and in experiment [6] were 56 mg/kg and > 100 mg/kg, respectively. Further, the inhibition in vivo at 100 mg/kg in experiment [3] was found to be 100%. In addition, the inhibition in vivo at 20 mg/kg in [4] is 54%; in [5], 42%.

The molecule `O=C(/C=C1\CCc2c(F)cc(F)cc21)NCCO` returned an inhibition in vivo at 20 mg/kg in experiment [7] of 27%. The same molecule returned an ED50 in experiment [2] of 100 mg/kg. In experiment [3], this molecule came in with an inhibition in vivo at 100 mg/kg of 83%.

With `NC(=O)/C=C1\CCc2c(F)ccc(F)c21`, in experiment [1], the Ratio was 1.6. In addition, the ED50 was 56 mg/kg in experiment [2], 89 mg/kg in experiment [6] and 8 mg/kg in experiment [10]. The inhibition in vivo at 20 mg/kg in [4] came to 67%; in experiment [5] it was 67%; in experiment [8], 83%. At 100 mg/kg the inhibition in vivo in experiment [9] was 100%.

On to `NC(=O)/C=C1\CCc2cc(Cl)ccc21`, for which the inhibition in vivo at 100 mg/kg in experiment [3] turned out to be 0%. For the same molecule, the inhibition in vivo at 20 mg/kg turned out to be 30% in experiment [4], 29% in experiment [5] and 42% in [8]. In experiment [10], this molecule came in with an ED50 of 30 mg/kg.

As for `Cc1cccc2c1CC/C2=C\C(=O)NC1CC1`, the Ratio in experiment [1] was found to be 1.6. The figures for the ED50 in experiment [2] and in experiment [6] were 40 mg/kg and 64 mg/kg, respectively. In [3], the inhibition in vivo at 100 mg/kg came to 100%. Also, the results for the inhibition in vivo at 20 mg/kg in experiment [4] and in experiment [5] were 15% and 7%, respectively.

Turning to `Cc1cccc2c1/C(=C/C(N)=O)CC2`, in experiment [1], the Ratio is 0.7. Moreover, 20 mg/kg produced 12% inhibition in vivo in [7]. Besides, the ED50 in experiment [2] was 82 mg/kg; in experiment [6], 56 mg/kg. The molecule also gave an inhibition in vivo at 100 mg/kg in experiment [9] of 100%.

In turn, `CNC(=O)/C=C1\CCc2ccc(F)cc21` returned an inhibition in vivo at 100 mg/kg in experiment [3] of 50%. Moreover, the inhibition in vivo at 20 mg/kg amounted to 45% in experiment [4], 38% in experiment [5] and 58% in experiment [8]. The molecule further came in with an ED50 in experiment [10] of 25 mg/kg.

In the case of `CC(C)NC(=O)/C=C1\CCc2ccc(F)cc21`, the ED50 is 96 mg/kg in experiment [2], > 100 mg/kg in [6] and 9 mg/kg in experiment [10]. For the same molecule, the inhibition in vivo at 20 mg/kg in experiment [4] came out at 45%; in experiment [5], 71%; in experiment [8], 83%. For the same molecule, in experiment [9], 100 mg/kg produced 100% inhibition in vivo.

With `NC(=O)/C=C1/CCc2ccc(F)cc21`, the Ratio in [1] turned out to be 1.4. In experiment [7], this molecule yielded an inhibition in vivo at 20 mg/kg of 24%. For the same molecule, the ED50 is 64 mg/kg in experiment [2] and 92 mg/kg in experiment [6]. Moreover, the inhibition in vivo at 100 mg/kg in experiment [9] is 100%.

For the molecule `Cc1cccc2c1/C(=C/C(=O)NC1CC1)CC2`, 20 mg/kg produced 24% inhibition in vivo in [7]. The molecule further yielded an inhibition in vivo at 100 mg/kg in [9] of 17%.

As for `CN(C)C(=O)/C=C1\CCc2c(F)cc(F)cc21`, the Ratio in experiment [1] is 2. The same molecule showed an inhibition in vivo at 20 mg/kg in experiment [7] of 75%. The values for the ED50 in experiment [2] and in [6] were 50 mg/kg and 100 mg/kg, respectively. The molecule further yielded an inhibition in vivo at 100 mg/kg in experiment [9] of 100%.

On to `O=C(/C=C1\CCc2cc(F)ccc21)NC1CC1`, for which the Ratio in experiment [1] is 2.4. The ED50 was 81 mg/kg in [2] and 193 mg/kg in experiment [6]. This molecule registered an inhibition in vivo at 100 mg/kg in experiment [3] of 100%.

`NC(=O)CC1CCc2c(F)cc(F)cc21` (stereo not given) yielded an inhibition in vivo at 20 mg/kg in [7] of 11%. Further, at 100 mg/kg the inhibition in vivo in [3] was 50%.

Turning to `O=C(/C=C1\CCc2ccc(F)cc21)NC1CCC1`, the inhibition in vivo at 20 mg/kg in experiment [7] was 17%; in [4] it was 4%; in experiment [5], 0%. Further, the ED50 in [2] was > 100 mg/kg. The molecule further came in with an inhibition in vivo at 100 mg/kg in [3] of 100%.

As to `CNC(=O)/C=C1\CCc2cc(F)cc(F)c21`, in experiment [7], the inhibition in vivo at 20 mg/kg turned out to be 33%. In addition, testing at 100 mg/kg in experiment [9] gave an inhibition in vivo of 33%.

In experiment [2], `O=C(/C=C1\CCc2c1ccc(F)c2F)NC1CC1` returned an ED50 of 62 mg/kg. In [3], at 100 mg/kg the inhibition in vivo was 100%. The inhibition in vivo at 20 mg/kg in experiment [4] amounted to 27%; in experiment [5], 27%; in experiment [8] it was 11%.
